Results as given in ChEMBL document CHEMBL1132160, “Structure-antiviral activity relationship in the series of pyrimidine and purine N-[2-(2-phosphonomethoxy)ethyl] nucleotide analogues. 1. Derivatives substituted at the carbon atoms of the base” (J Med Chem, 1999).
≈ marks a conversion by molar mass, not a printed value.

How the values were obtained:
[1] = Inhibitory activity against murine sarcoma virus induced transformation of murine C3H/3T3 embryo fibroblasts; assay type: functional, Mus musculus
Method in brief: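 Murine C3H/3T3 embryo fibroblasts were seeded at 5 × 10⁵ cells/mL. After 24 h they were infected with 80 focus-forming units of MSV for 90–120 min at 37 °C. The medium was then replaced with fresh medium containing various compound concentrations, and transformation was examined microscopically after 6 days.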

[2] = test system: Human immunodeficiency virus 2; assay: Inhibition of human immunodeficiency virus type 2 (HIV-2) induced cytopathogenicity in CEM cells; assay type: functional, organism-based; conditions: Human immunodeficiency virus 2, CCRF-CEM
Cytomegalovirus [3] = assay: Inhibitory activity against cytomegalovirus (CMV) AD 169 strain; assay type: functional, organism-based; conditions: Human betaherpesvirus 5
Method in brief: (§1)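 HEL cell cultures, grown to confluence, received 100 CCID50 of virus. After 1 h adsorption, the inoculum was removed and the cultures were incubated with serial concentrations of compound (400, 200, 100, ... μg/mL).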

[4] = test system: Human immunodeficiency virus 1; assay: Inhibition of human immunodeficiency virus type 1 (HIV-1) induced cytopathogenicity in CEM cells; assay type: functional, organism-based; conditions: Human immunodeficiency virus 1, CCRF-CEM
Method in brief: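 CEM cells (~3 × 10⁵ cells/mL) were infected with 100 CCID50 of HIV-1 (IIIB)/mL and plated with dilutions of compound. After 4 days at 37 °C, giant cell formation was assessed microscopically.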

Human alphaherpesvirus 1 [5] = assay: Inhibition of herpes simplex virus type 1 (HSV-1) F strain; assay type: functional, organism-based
Method in brief: (§2)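 Confluent E6SM cell cultures were inoculated with 100 CCID50 of virus and allowed 1 h for adsorption. Residual virus was then removed, and the cells were incubated with test compound at 400, 200, 100, ... μg/mL. Viral cytopathicity was scored once it reached completion in untreated infected controls.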

Human alphaherpesvirus 2 [6] = assay: Inhibitory activity against herpes simplex virus type 2 (HSV-2) G strain; assay type: functional, organism-based; method in brief: as §2
Human alphaherpesvirus 1 [7] = assay: Inhibitory activity against herpes simplex virus type 1 (HSV-1) KOS strain; assay type: functional, organism-based; method in brief: as §2
Human alphaherpesvirus 1 [8] = assay: Inhibitory activity against herpes simplex virus type 1 (HSV-1) McIntyre strain; assay type: functional, organism-based; method in brief: as §2
Cytomegalovirus [9] = assay: Inhibitory activity against cytomegalovirus (CMV) Davis strain; assay type: functional, organism-based; conditions: Human betaherpesvirus 5; method in brief: as §1
Human alphaherpesvirus 2 [10] = assay: Inhibitory activity against herpes simplex virus type 2 (HSV-2) Lyons strain; assay type: functional, organism-based; method in brief: as §2
[11] = Inhibitory activity against herpes simplex virus type 2 (HSV-2) 196 strain; assay type: functional; method in brief: as §2
Vaccinia virus = assay: Inhibitory activity against vaccinia virus (VV); assay type: functional, organism-based; conditions: Orthopoxvirus vaccinia
Method in brief: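 Confluent E6SM cell cultures were inoculated with 100 CCID50 of virus and left for 1 h adsorption, then residual virus was removed. Cultures were incubated with test compound at serial concentrations (400, 200, 100, ... μg/mL). Virus-induced cytopathicity was scored once it reached completion in untreated infected control cultures.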

[12] = test system: Human immunodeficiency virus 1; assay: Inhibitory activity of compound against human immunodeficiency virus type 1 (HIV-1) induced cytopathogenicity in MT-4 cells; assay type: functional, organism-based; conditions: Human immunodeficiency virus 1, MT4
Method in brief: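 Human MT-4 cells (~4 × 10⁵ cells/mL) were infected with 100 CCID50 of HIV-1 (IIIB)/mL and seeded into wells containing compound dilutions. After 5 days at 37 °C, viable cells were counted by trypan blue exclusion in a blood cell counting chamber.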

Row | SMILES | EC50 [1] [µg/mL] | EC50 [2] [µg/mL] | EC50 (Cytomegalovirus [3]) [µg/mL] | EC50 [4] [µg/mL] | EC50 (Human alphaherpesvirus 1 [5]) [µg/mL] | EC50 (Human alphaherpesvirus 2 [6]) [µg/mL] | EC50 (Human alphaherpesvirus 1 [7]) [µg/mL] | EC50 (Human alphaherpesvirus 1 [8]) [µg/mL] | EC50 (Cytomegalovirus [9]) [µg/mL] | EC50 (Human alphaherpesvirus 2 [10]) [µg/mL] | EC50 [11] [µg/mL] | EC50 (Vaccinia virus) [µg/mL] | EC50 [12] [µg/mL]
1 | Nc1nc(O)c2nc(Br)n(CCOCP(=O)(O)O)c2n1 | > 0.16 | > 100 | 43 (≈ 117 µM) | > 100 | 240 (≈ 652 µM) | 240 (≈ 652 µM) | 240 (≈ 652 µM) | 240 (≈ 652 µM) | > 50 | > 400 | 240 (≈ 652 µM) | – | –
2 | CC(C)CCCCCOP(=O)(COCCn1cnc2c(N)nc(N)nc21)OCCCCCC(C)C | > 8 | > 4 | 0.86 (≈ 1.68 µM) | > 4 | – | > 16 | > 16 | – | 0.8 (≈ 1.56 µM) | – | – | > 16 | –
3 | Nc1nc(Cl)c2ncn(CCOCP(=O)(O)O)c2n1 | > 0.16 | > 0.16 | 0.05 (≈ 0.163 µM) | > 0.16 | 0.13 (≈ 0.423 µM) | 0.38 (≈ 1.24 µM) | 0.23 (≈ 0.748 µM) | 0.22 (≈ 0.715 µM) | 0.3 (≈ 0.975 µM) | 0.38 (≈ 1.24 µM) | 0.38 (≈ 1.24 µM) | – | –
4 | CC(C)CCCCCOP(=O)(COCCn1cnc2nc(N)nc(O)c21)OCCCCCC(C)C | > 8 | > 20 | 11 (≈ 21.4 µM) | > 20 | – | > 16 | > 16 | – | 11 (≈ 21.4 µM) | – | – | > 16 | –
5 | CC(C)OP(=O)(COCCn1c(Br)nc2c(O)nc(N)nc21)OC(C)C | > 40 | > 100 | > 50 | > 100 | 240 (≈ 531 µM) | > 400 | > 400 | 240 (≈ 531 µM) | > 50 | 240 (≈ 531 µM) | 240 (≈ 531 µM) | – | –
6 | CC(C)OP(=O)(COCCn1cnc2c(N)ncnc21)OC(C)C | > 40 | – | 8 (≈ 22.4 µM) | – | – | > 400 | > 400 | – | 30 (≈ 84 µM) | – | – | > 400 | 171 (≈ 479 µM)
7 | CC(C)OP(=O)(O)COCCn1cnc2c(N)ncnc21 | > 40 | > 100 | > 50 | > 100 | – | 300 (≈ 952 µM) | 200 (≈ 634 µM) | – | > 50 | – | – | > 400 | –
8 | CC(C)OP(=O)(O)COCCn1cnc2c(N)nc(N)nc21 | > 200 | > 100 | > 50 | > 100 | – | > 400 | 150 (≈ 454 µM) | – | > 50 | – | – | > 400 | –
9 | Nc1cc2ncn(CCOCP(=O)(O)O)c2c(O)n1 | – | – | > 100 | – | > 200 | > 200 | > 200 | > 200 | > 100 | > 200 | > 200 | – | –
10 | CC(C)CCCCCOP(=O)(COCCn1cnc2c(N)ncnc21)OCCCCCC(C)C | – | > 4 | 1 (≈ 2.01 µM) | > 4 | – | 3.2 (≈ 6.43 µM) | > 3.2 | – | 3 (≈ 6.03 µM) | – | – | > 3.2 | –
11 | CC(C)CCCCCOP(=O)(COCCn1cnc2c(O)nc(N)nc21)OCCCCCC(C)C | > 40 | > 4 | 1.2 (≈ 2.34 µM) | > 4 | – | > 80 | > 80 | – | 1.1 (≈ 2.14 µM) | – | – | > 80 | –
12 | CCOP(=O)(COCCn1cnc2c(N)ncnc21)OCC | > 40 | > 100 | – | > 100 | – | – | – | – | – | – | – | – | –
13 | CC(C)OP(=O)(O)COCCn1cnc2c(O)nc(N)nc21 | > 0.064 | 11 (≈ 33.2 µM) | 0.35 (≈ 1.06 µM) | > 20 | 0.64 (≈ 1.93 µM) | 5.3 (≈ 16 µM) | 5.7 (≈ 17.2 µM) | 0.64 (≈ 1.93 µM) | 0.3 (≈ 0.906 µM) | 1.9 (≈ 5.74 µM) | 1.9 (≈ 5.74 µM) | – | –
14 | CC(C)CCCCCOP(=O)(COCCn1cnc2c(Cl)nc(N)nc21)OCCCCCC(C)C | > 8 | > 4 | 0.86 (≈ 1.62 µM) | > 4 | – | > 16 | > 16 | – | 1 (≈ 1.88 µM) | – | – | > 16 | –
15 | Nc1nc(F)nc2c1ncn2CCOCP(=O)(O)O | 22.3 (≈ 76.6 µM) | 40 (≈ 137 µM) | > 50 | > 100 | – | 70 (≈ 240 µM) | 70 (≈ 240 µM) | – | > 50 | – | – | 150 (≈ 515 µM) | –
16 | Cc1nc(N)nc2c1ncn2CCOCP(=O)(O)O | 30 (≈ 104 µM) | > 100 | > 50 | > 100 | – | 400 (≈ 1390 µM) | > 200 | – | > 50 | – | – | > 400 | –
17 | CC(C)OP(=O)(COCCn1cnc2c(O)nc(N)nc21)OC(C)C | 13.5 (≈ 36.2 µM) | > 100 | > 50 | > 100 | 240 (≈ 643 µM) | 400 (≈ 1070 µM) | 240 (≈ 643 µM) | 80 (≈ 214 µM) | > 50 | 240 (≈ 643 µM) | 240 (≈ 643 µM) | – | –
18 | Nc1cccc2c1ncn2CCOCP(=O)(O)O | > 200 | > 100 | > 50 | > 100 | – | > 400 | > 400 | – | > 50 | – | – | > 400 | –
19 | CC(C)OP(=O)(COCCn1cnc2c(S)ncnc21)OC(C)C | > 40 | > 100 | > 50 | > 100 | – | > 400 | > 400 | – | > 50 | – | – | > 400 | –
20 | CC(C)CCCCCOP(=O)(COCCn1cnc2nc(N)nc(Cl)c21)OCCCCCC(C)C | > 8 | > 4 | 5 (≈ 9.4 µM) | > 4 | – | > 16 | > 16 | – | > 5 | – | – | > 16 | –
21 | Nc1nc(O)nc2c1ncn2CCOCP(=O)(O)O | 123 (≈ 425 µM) | > 100 | > 50 | > 100 | – | > 400 | > 400 | – | > 50 | – | – | > 50 | –
22 | Nc1ncnc2c1ncn2CCOCP(=O)(O)O [ADEFOVIR] | – | – | 30 (≈ 110 µM) | – | – | 1.1 (≈ 4.03 µM) | 3.6 (≈ 13.2 µM) | – | 77 (≈ 282 µM) | – | – | – | –
